This is an account of results in ChEMBL document CHEMBL2169803, “Brain Penetrant LRRK2 Inhibitor” (ACS Med Chem Lett, 2012).

Activity calls are given as the source filed them. The rule behind the calls is not given here.

One may read the inhibition as the relative decrease from the control value, in per cent. A word on the inhibition in vivo: it is the change of the read-out against control, counted positive when it falls. Usually bioavailability stands for dose-corrected exposure relative to a reference, in per cent. Lower therefore signals poor availability. As a reminder, the IC50 is the midpoint of a concentration-inhibition curve. The low end stands for higher potency, the high end for lower potency.

Series [1] has as its system Mus musculus. The series is described as follows: Inhibition of LRRK2 in C57BL/6 mouse brain at 100 mg/kg, ip by ADP-acylphosphate probe-based mass spectrometry relative to vehicle-treated control. The series is classed as functional. In outline:
(§1)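 KiNativ chemical proteomics on brains and spleens from mice dosed intraperitoneally at 3, 10, 30, 50 or 100 mg/kg, compared against vehicle-treated animals. Tissue lysed in 5× volume of detergent-free buffer and labeled with an ADP-acylphosphate probe. After workup and trypsin digestion, probe labeling was quantified by mass spectrometry across >150 protein and lipid kinases. Values reflect 5× dilution relative to intact tissue.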

Series [2] addresses Leucine-rich repeat serine/threonine-protein kinase 2 (Homo sapiens) (UniProt Q5S007). The following applies: HEK293, 1 uM.
For series [3], the system named is Leucine-rich repeat serine/threonine-protein kinase 2 (Homo sapiens), Q5S007 [G2019S]. The following applies: HEK293, 1 uM.
The subject of series [4] is Mus musculus. Put plainly: Inhibition of LRRK2 in C57BL/6 mouse brain at 30 mg/kg, ip by ADP-acylphosphate probe-based mass spectrometry relative to vehicle-treated control. The series is classed as functional. The following applies: C57BL/6, Brain, route intraperitoneal. Put shortly: as §1
Series [5] has as its system Mus musculus. Put plainly: Inhibition of LRRK2 autophosphorylation at Ser910 and Ser935 in C57BL/6 mouse brain at 10 mg/kg, ip by immunoblotting analysis relative to vehicle-treated control. The format is functional, organism-based. Further details: dose 10 mg/kg.
The target of series [6] is Leucine-rich repeat serine/threonine-protein kinase 2 (Mus musculus) (UniProt Q5S006). Put plainly: Inhibition of LRRK2 autophosphorylation at Ser910 and Ser935 Swiss mouse 3T3 cells by immunoblotting analysis. The series is classed as cell-based. In outline: (§2)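 Mouse Swiss 3T3 cells or mouse embryonic fibroblasts were treated with DMSO or increasing concentrations of compound for 90 min. Lysates were immunoblotted for LRRK2 phospho-Ser910, phospho-Ser935 and total LRRK2. Immunoblots were run in duplicate and are representative of at least two independent experiments.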
For orientation: Immunoblotting shows a protein as a band on a membrane.

For series [7] the target is unchanged. Put plainly: Inhibition of LRRK2 autophosphorylation at Ser910 and Ser935 mouse embryonic fibroblast cells by immunoblotting analysis. The series is classed as cell-based. In outline:
as §2

The nature of series [8]: Oral bioavailability in mouse at 10 mg/kg. The following applies: in vivo. The series is classed as ADME, organism-based. Put shortly:
(§3)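 Mouse pharmacokinetics run by a contract lab; parameters reported include oral bioavailability (%F), plasma AUClast and half-life. Full PK parameter set is given in the Supporting Information.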

Series [9] deals with Mus musculus. Put plainly: Half life in mouse at 1 mg/kg, iv. The format is ADME, organism-based. Further details: dose 1 mg/kg, route intravenous. The settings on record: in vivo. In outline: as §3
The subject of series [10] is Mus musculus. Put plainly: AUClast in mouse at 10 mg/kg, po. The following applies: in vivo. The format is ADME, organism-based, Plasma. Further details: time 0 - last, dose 10 mg/kg, route oral. Put shortly:
as §3

For a further series, the system named is Liver. Put plainly: Half life in mouse liver microsomes at 1 uM. The series is classed as ADME, Microsome. Put shortly: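 Metabolic stability determined by incubation with mouse liver microsomes; half-life (T1/2) reported in minutes.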
For orientation: Microsomes from liver hold many membrane-bound enzymes, among them those of drug oxidation.

The subject of series [11] is Mus musculus. The series is described as follows: Inhibition of LRRK2 autophosphorylation at Ser910 and Ser935 in C57BL/6 mouse brain at 100 mg/kg, ip by immunoblotting analysis relative to vehicle-treated control. Further details: dose 100 mg/kg. The format is functional, organism-based.
For series [12], the system named is Mus musculus. The series is described as follows: Inhibition of LRRK2 autophosphorylation at Ser910 and Ser935 in C57BL/6 mouse kidney at 100 mg/kg, ip by immunoblotting analysis relative to vehicle-treated control. The format is functional, organism-based. Further details: dose 100 mg/kg.
Series [13] relates to Mus musculus. Put plainly: Inhibition of LRRK2 autophosphorylation at Ser910 and Ser935 in C57BL/6 mouse spleen at 100 mg/kg, ip by immunoblotting analysis relative to vehicle-treated control. The format is functional, organism-based. Further details: dose 100 mg/kg.
The subject of series [14] is Mus musculus. Put plainly: Inhibition of LRRK2 autophosphorylation at Ser910 and Ser935 in C57BL/6 mouse brain at 50 mg/kg, ip by immunoblotting analysis relative to vehicle-treated control. The series is classed as functional, organism-based. Further details: dose 50 mg/kg.
Series [15] relates to Mus musculus. Put plainly: Inhibition of LRRK2 autophosphorylation at Ser910 and Ser935 in C57BL/6 mouse kidney at 50 mg/kg, ip by immunoblotting analysis relative to vehicle-treated control. The format is functional, organism-based. Further details: dose 50 mg/kg.
In series [16] the test system is Mus musculus. The series is described as follows: Inhibition of LRRK2 autophosphorylation at Ser910 and Ser935 in C57BL/6 mouse spleen at 50 mg/kg, ip by immunoblotting analysis relative to vehicle-treated control. The series is classed as functional, organism-based. Further details: dose 50 mg/kg.
Series [17] has as its system Mus musculus. The series is described as follows: Inhibition of LRRK2 autophosphorylation at Ser910 and Ser935 in C57BL/6 mouse brain at 30 mg/kg, ip by immunoblotting analysis relative to vehicle-treated control. The series is classed as functional, organism-based. Further details: dose 30 mg/kg.
Series [18] concerns Mus musculus. Put plainly: Inhibition of LRRK2 in ip dosed C57BL/6 mouse brain by ADP-acylphosphate probe-based mass spectrometry. The format is functional, organism-based. Put shortly:
as §1

Series [19] concerns Mus musculus. Put plainly: Inhibition of LRRK2 in ip dosed C57BL/6 mouse spleen by ADP-acylphosphate probe-based mass spectrometry. The series is classed as functional, organism-based. Put shortly: as §1
For series [20], the system named is Mus musculus. Put plainly: Inhibition of LRRK2 in C57BL/6 mouse brain at 50 mg/kg, ip by ADP-acylphosphate probe-based mass spectrometry relative to vehicle-treated control. The series is classed as functional. The settings on record: C57BL/6, Brain, route intraperitoneal. In outline:
as §1

Series [21] concerns Mus musculus. The series is described as follows: Inhibition of LRRK2 in C57BL/6 mouse spleen at 3 mg/kg, ip by ADP-acylphosphate probe-based mass spectrometry relative to vehicle-treated control. The series is classed as functional. The following applies: C57BL/6, Spleen, route intraperitoneal. Put shortly: as §1
Series [22] relates to Mus musculus. Put plainly: Inhibition of LRRK2 in C57BL/6 mouse spleen at 10 mg/kg, ip by ADP-acylphosphate probe-based mass spectrometry relative to vehicle-treated control. The series is classed as functional. The settings on record: C57BL/6, Spleen, route intraperitoneal. Put shortly: as §1
For series [23], the system named is Mus musculus. The series is described as follows: Inhibition of LRRK2 in C57BL/6 mouse spleen at 30 to 100 mg/kg, ip by ADP-acylphosphate probe-based mass spectrometry relative to vehicle-treated control. The series is classed as functional. The settings on record: dose mg/kg 30-100; route intraperitoneal. In outline:
as §1

For series [24], the system named is Mus musculus. Put plainly: Inhibition of JNK1 in ip dosed C57BL/6 mouse brain by ADP-acylphosphate probe-based mass spectrometry. The format is functional, organism-based. Put shortly: as §1
The subject of series [25] is Mus musculus. The series is described as follows: Inhibition of JNK2 in ip dosed C57BL/6 mouse brain by ADP-acylphosphate probe-based mass spectrometry. The series is classed as functional, organism-based. In outline:
as §1

The test system of series [26] is Mus musculus. Put plainly: Inhibition of JNK3 in ip dosed C57BL/6 mouse brain by ADP-acylphosphate probe-based mass spectrometry. The series is classed as functional, organism-based. Put shortly: as §1
The subject of series [27] is Mus musculus. Put plainly: Inhibition of TBK1 in ip dosed C57BL/6 mouse brain by ADP-acylphosphate probe-based mass spectrometry. The format is functional, organism-based. In outline:
as §1

Series [28] concerns Mus musculus. The series is described as follows: Inhibition of JNK1 in C57BL/6 mouse brain at 50 and 100 mg/kg, ip by ADP-acylphosphate probe-based mass spectrometry relative to vehicle-treated control. The settings on record: C57BL/6, ip, route intraperitoneal. The format is functional. In outline: as §1
In series [29] the test system is Mus musculus. Put plainly: Inhibition of JNK2 in C57BL/6 mouse brain at 50 and 100 mg/kg, ip by ADP-acylphosphate probe-based mass spectrometry relative to vehicle-treated control. The format is functional. The settings on record: C57BL/6, ip, route intraperitoneal. Put shortly:
as §1

For series [30], the system named is Mus musculus. Put plainly: Inhibition of JNK3 in C57BL/6 mouse brain at 50 and 100 mg/kg, ip by ADP-acylphosphate probe-based mass spectrometry relative to vehicle-treated control. The series is classed as functional. The following applies: C57BL/6, ip, route intraperitoneal. Put shortly: as §1
The subject of series [31] is Mus musculus. Put plainly: Inhibition of TBK1 in C57BL/6 mouse brain at 50 and 100 mg/kg, ip by ADP-acylphosphate probe-based mass spectrometry relative to vehicle-treated control. The series is classed as functional. The following applies: C57BL/6, ip, route intraperitoneal. Put shortly:
as §1

Series [32] concerns the target T1, Mitogen-activated protein kinase kinase kinase 9 (Homo sapiens, UniProt P80192). The series is described as follows: Inhibition of MLK1 at 10 uM by radiometric assay. Put shortly: (§4)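 Dundee panel of 138 kinases screened at 10 μM compound using radioactivity-based enzymatic assays. Activity was expressed relative to DMSO control.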
The target of series [33] is T2, MAP kinase-interacting serine/threonine-protein kinase 2 (Homo sapiens, UniProt Q9HBH9). Put plainly: Inhibition of MNK2 at 10 uM by radiometric assay. In outline: as §4
Series [34] concerns the target T1, Mitogen-activated protein kinase kinase kinase 9. The series is described as follows: Inhibition of MLK1 by radiometric assay. In outline: (§5)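 Radioactivity-based enzymatic kinase assay run in the Dundee profiling panel of 138 kinases. Kinases were first screened at 10 μM inhibitor, with activity expressed relative to a DMSO control. A dose–response analysis then gave the IC50.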

Series [35] has as its target T2, MAP kinase-interacting serine/threonine-protein kinase 2. Put plainly: Inhibition of MNK2 by radiometric assay. In outline: as §5
For series [36], the system named is Mast/stem cell growth factor receptor Kit (Homo sapiens), P10721 [L576P]. Put plainly: Inhibition of cKIT L576P mutant at 1 uM by KinomeScan assay.

Leucine-rich repeat serine/threonine-protein kinase 2 (Mus musculus), sequence (Q5S006 whole entry): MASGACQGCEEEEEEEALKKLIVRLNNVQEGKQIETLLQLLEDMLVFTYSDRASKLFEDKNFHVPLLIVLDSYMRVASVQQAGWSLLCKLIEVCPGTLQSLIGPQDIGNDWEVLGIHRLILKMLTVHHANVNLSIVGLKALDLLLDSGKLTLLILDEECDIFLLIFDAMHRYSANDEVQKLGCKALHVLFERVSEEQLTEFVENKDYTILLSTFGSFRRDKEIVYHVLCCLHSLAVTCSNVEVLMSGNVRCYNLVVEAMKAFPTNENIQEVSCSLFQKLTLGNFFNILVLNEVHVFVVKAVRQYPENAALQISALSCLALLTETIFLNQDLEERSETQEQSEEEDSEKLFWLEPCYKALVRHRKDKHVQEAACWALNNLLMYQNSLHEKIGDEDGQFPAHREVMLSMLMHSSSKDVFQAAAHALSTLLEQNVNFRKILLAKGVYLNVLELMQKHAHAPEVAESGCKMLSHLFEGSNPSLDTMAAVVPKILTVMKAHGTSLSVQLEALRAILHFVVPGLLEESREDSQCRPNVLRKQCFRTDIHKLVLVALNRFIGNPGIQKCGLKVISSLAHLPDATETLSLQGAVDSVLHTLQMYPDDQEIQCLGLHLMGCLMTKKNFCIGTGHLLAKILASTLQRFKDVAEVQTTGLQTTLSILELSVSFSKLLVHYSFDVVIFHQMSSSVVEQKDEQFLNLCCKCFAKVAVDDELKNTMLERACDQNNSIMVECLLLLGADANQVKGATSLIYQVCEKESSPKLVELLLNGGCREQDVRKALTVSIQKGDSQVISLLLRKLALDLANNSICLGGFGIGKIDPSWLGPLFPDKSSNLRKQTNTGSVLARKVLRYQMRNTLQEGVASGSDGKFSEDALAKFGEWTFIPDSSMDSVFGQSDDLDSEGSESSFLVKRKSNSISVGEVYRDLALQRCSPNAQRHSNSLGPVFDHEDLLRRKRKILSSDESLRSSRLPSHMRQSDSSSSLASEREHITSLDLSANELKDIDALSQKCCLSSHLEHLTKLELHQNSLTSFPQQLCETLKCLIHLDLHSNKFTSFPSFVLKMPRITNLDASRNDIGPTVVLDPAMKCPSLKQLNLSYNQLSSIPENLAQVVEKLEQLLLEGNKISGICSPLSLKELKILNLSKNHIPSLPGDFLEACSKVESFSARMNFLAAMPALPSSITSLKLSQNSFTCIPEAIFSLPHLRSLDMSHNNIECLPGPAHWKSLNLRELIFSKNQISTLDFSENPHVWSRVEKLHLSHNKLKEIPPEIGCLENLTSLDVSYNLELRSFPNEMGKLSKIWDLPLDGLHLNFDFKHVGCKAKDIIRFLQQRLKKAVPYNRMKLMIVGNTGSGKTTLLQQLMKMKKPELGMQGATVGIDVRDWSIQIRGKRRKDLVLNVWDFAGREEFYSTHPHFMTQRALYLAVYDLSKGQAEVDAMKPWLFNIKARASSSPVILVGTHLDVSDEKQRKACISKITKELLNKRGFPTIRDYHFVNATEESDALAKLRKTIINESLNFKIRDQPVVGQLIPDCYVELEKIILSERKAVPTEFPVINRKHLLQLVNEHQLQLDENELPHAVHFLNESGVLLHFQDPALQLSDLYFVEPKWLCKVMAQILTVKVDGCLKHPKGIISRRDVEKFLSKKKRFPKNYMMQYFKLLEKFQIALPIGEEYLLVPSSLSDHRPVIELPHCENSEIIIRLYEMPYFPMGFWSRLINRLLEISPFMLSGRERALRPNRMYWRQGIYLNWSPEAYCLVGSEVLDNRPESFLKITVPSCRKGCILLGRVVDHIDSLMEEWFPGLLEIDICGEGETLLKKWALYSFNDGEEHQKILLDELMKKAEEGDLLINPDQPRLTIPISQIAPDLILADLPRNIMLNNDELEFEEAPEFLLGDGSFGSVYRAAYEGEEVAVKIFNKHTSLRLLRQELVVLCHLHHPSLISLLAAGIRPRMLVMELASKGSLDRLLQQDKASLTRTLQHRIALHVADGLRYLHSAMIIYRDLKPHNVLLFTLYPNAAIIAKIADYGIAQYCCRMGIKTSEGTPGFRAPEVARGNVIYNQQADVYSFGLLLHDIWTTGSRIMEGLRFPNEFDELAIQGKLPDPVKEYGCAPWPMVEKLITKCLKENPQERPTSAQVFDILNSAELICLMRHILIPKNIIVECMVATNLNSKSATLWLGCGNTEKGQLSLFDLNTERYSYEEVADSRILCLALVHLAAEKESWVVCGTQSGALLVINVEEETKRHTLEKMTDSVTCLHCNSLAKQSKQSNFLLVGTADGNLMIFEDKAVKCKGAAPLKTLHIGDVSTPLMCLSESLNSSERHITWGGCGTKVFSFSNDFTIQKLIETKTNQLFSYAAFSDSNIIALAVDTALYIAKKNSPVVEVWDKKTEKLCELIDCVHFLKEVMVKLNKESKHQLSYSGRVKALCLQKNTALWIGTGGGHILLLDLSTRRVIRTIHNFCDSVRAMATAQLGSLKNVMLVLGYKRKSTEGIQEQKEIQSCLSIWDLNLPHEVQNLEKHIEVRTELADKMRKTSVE
Leucine-rich repeat serine/threonine-protein kinase 2 (Homo sapiens), Q5S007 [G2019S], sequence (Q5S007 whole entry G2019S): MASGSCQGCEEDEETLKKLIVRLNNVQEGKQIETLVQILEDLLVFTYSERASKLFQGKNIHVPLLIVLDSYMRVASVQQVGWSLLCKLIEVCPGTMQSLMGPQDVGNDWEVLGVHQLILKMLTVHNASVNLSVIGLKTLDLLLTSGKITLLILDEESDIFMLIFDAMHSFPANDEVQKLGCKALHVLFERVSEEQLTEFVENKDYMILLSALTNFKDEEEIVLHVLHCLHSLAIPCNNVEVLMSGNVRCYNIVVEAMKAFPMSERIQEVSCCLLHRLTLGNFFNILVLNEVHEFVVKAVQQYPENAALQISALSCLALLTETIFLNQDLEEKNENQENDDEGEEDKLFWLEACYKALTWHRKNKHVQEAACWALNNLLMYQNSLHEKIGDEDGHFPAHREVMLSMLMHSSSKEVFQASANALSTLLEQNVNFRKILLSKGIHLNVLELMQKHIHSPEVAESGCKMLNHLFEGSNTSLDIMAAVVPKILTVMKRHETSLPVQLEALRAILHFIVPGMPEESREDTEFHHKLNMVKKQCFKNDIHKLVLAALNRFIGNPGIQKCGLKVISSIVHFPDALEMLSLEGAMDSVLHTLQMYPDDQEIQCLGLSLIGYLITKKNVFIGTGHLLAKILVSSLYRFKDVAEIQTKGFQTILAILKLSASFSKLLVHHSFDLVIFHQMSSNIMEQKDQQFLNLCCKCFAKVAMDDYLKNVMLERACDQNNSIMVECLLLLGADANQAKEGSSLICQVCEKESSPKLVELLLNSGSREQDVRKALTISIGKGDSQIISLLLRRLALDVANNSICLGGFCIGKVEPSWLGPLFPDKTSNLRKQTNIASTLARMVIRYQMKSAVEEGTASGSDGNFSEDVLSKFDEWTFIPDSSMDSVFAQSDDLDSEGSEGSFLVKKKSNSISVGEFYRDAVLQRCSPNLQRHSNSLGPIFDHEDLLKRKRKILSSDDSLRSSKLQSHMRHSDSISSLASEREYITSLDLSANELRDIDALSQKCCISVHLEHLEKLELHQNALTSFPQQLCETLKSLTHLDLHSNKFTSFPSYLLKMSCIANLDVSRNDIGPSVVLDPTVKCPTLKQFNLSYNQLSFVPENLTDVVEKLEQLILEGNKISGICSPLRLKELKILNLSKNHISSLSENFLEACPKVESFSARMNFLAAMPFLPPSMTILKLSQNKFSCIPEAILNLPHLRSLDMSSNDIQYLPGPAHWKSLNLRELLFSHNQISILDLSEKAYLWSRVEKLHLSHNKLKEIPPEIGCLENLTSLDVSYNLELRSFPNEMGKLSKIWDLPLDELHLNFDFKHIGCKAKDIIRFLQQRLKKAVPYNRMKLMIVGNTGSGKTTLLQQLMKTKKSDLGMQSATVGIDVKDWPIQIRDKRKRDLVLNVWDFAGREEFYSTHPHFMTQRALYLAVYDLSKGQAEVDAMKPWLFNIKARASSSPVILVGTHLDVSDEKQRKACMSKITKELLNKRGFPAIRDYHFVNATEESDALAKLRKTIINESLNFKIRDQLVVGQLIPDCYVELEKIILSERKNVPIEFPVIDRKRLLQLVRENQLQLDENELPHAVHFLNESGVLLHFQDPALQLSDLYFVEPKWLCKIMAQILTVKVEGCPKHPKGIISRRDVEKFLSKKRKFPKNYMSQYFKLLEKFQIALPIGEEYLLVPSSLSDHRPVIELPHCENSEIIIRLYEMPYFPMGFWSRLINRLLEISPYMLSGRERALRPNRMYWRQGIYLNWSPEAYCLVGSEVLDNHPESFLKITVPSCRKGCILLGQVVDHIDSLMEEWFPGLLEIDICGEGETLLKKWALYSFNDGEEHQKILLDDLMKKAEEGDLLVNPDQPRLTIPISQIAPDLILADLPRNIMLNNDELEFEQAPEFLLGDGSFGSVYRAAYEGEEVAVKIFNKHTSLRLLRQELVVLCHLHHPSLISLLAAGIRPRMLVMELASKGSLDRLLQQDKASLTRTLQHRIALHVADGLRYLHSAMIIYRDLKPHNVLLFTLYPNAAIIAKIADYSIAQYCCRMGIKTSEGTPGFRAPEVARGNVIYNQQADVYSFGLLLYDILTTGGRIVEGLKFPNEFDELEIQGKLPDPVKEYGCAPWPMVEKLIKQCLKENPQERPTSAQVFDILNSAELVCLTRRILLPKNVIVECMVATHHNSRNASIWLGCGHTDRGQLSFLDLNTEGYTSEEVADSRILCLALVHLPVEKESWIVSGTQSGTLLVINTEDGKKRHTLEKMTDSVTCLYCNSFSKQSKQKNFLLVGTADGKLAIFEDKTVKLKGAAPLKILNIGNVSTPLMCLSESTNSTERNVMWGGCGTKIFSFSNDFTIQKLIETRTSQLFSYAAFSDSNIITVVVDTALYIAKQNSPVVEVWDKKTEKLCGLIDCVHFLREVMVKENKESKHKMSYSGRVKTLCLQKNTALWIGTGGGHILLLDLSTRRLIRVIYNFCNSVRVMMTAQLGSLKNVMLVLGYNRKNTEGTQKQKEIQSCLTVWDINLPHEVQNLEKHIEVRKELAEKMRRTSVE
Leucine-rich repeat serine/threonine-protein kinase 2 (Homo sapiens), sequence (Q5S007 whole entry): as the sequence (Q5S007 whole entry G2019S) above, with S2019G counted along it

Regarding `COc1cc(C(=O)N2CCC(N3CCN(C)CC3)CC2)ccc1Nc1ncc2c(n1)N(C)c1ccccc1C(=O)N2C`, the inhibition result in the series on Mus musculus [1] is “inactive”. Besides, the inhibition entry in [2] and in [3] was “Active” in each case.

`CNc1nc(Nc2ccc(C(=O)N3CCOCC3)cc2OC)ncc1Cl` returned an inhibition in vivo at 30 mg/kg in the series with Mus musculus [4] of 40%. Also, the inhibition result in the series on Mus musculus [5], in the series with Mus musculus [11], in the series on Mus musculus [12], with Mus musculus [13], in the series on Mus musculus [14] and in the series on Mus musculus [15] was “Active” in each case. The inhibition result (in the series on Mus musculus [16]; in the series with Mus musculus [17]; in series [36]) was “Active” in each case. The inhibition entry (in [6]; in series [7]; with Mus musculus [18]; with Mus musculus [19]; in the series on Mus musculus [24]; with Mus musculus [25]) was “Dose-dependent effect” each time. The inhibition result was “Dose-dependent effect” in the series on Mus musculus [26], “Dose-dependent effect” with Mus musculus [27], more than 80% in series [32] and more than 80% in [33]. The same molecule returned a bioavailability in series [8] of 67%. For the same molecule, the t1/2 in the series with Mus musculus [9] turned out to be 7.8 min; in the series on Liver it was 13 min. Also, the AUClast in the series on Mus musculus [10] worked out at 502 ng·h/mL. Further, the inhibition in vivo at 50 mg/kg in the series with Mus musculus [20] turned out to be 70%. Also, the inhibition in vivo at 100 mg/kg in the series with Mus musculus [1] (C57BL/6, Brain, route intraperitoneal) was determined as 70%; in the series with Mus musculus [28], 35%; in the series with Mus musculus [29], 35%; in the series on Mus musculus [30], 35%; in the series with Mus musculus [31], 35%. Further, the inhibition in vivo at 3 mg/kg with Mus musculus [21] was 40%. The inhibition in vivo at 10 mg/kg in the series with Mus musculus [22] came out at 80%. Also, the “inhibition (INH)” value in the series on Mus musculus [23] was more than 90%. Besides, the IC50 in series [34] was found to be 2.1 µM; in series [35] it was 0.6 µM.
